The results in this text go back to ChEMBL document CHEMBL4261489, “Quantitative measurement of intracellular HDAC1/2 drug occupancy using a trans-cyclooctene largazole thiol probe” (Medchemcomm, 2017).

Data set [1] has as its target T1, Histone deacetylase 2 (Homo sapiens, UniProt Q92769).
For data set [2], the target named is T2, Histone deacetylase 8 (Homo sapiens, UniProt Q9BY41).
T2 sequence (Q9BY41 whole entry): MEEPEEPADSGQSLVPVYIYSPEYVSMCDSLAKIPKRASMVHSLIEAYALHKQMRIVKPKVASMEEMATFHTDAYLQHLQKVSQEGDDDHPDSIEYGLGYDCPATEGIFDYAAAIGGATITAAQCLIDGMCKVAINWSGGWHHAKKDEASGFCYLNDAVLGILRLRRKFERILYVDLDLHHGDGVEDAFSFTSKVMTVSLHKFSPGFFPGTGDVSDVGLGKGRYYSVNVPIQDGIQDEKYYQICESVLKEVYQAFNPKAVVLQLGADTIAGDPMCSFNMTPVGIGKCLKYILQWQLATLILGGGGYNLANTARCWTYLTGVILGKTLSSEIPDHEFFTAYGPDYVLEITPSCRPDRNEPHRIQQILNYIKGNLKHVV
The experiment in a line: Inhibition of C-terminal His-tagged full length recombinant human HDAC8 expressed in baculovirus infected Sf9 insect cells using HDAC class 2a substrate 1 after 30 mins by fluorescence assay. Summed up: (§1)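 Fluorogenic deacetylation was run at 37 °C for 30 min in HEPES pH 7.5 buffer with NaCl, KCl, Tween 20, TCEP and BSA. Enzyme and substrate were: HDAC1 10 ng, HDAC2 5 ng or HDAC3 2 ng with 10 µM substrate 3; HDAC8 10 ng with 2 µM class 2a substrate 1. Compound ran at 0.001–10000 nM. Developer was added for 20 min at RT and fluorescence read at Ex360/Em460.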

Data set [3] is described as follows: Apparent permeability of the compound. Type of data set: ADME. The conditions noted are these: not told.
Data set [4] deals with T3, Histone deacetylase 1 (Homo sapiens, UniProt Q13547). Briefly: Inhibition of C-terminal FLAG/His-tagged full length recombinant human HDAC1 expressed in baculovirus infected Sf9 insect cells using HDAC substrate 3 after 30 mins by fluorescence assay. Summed up: as §1
Data set [5] concerns the target T3, Histone deacetylase 1. Briefly: Binding affinity to HDAC1 in human CD34positive cell-derived erythroid progenitor cells up to 3 uM by tetrazine-PEG4-biotin-based SDS-PAGE/immunoblot analysis.
Data set [6] addresses T1, Histone deacetylase 2. Briefly: Competitive binding affinity to HDAC2 in human CD34positive cell-derived erythroid progenitor cells in presence of largazole thiol by tetrazine-PEG4-biotin-based SDS-PAGE/immunoblot analysis. Summed up: (§2)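 Mobilized peripheral blood CD34+ cells were expanded 7 days with CC100 cytokines, then 4 days in erythroid medium (SCF, IL-3, EPO, dexamethasone, β-estradiol). Cells got DMSO or 1–100 nM inhibitor (37 °C, 2 h or 24 h), then 3 μM TCO largazole thiol for 10 min. Lysates were clicked with 50 μM tetrazine-PEG4-biotin, pulled down on streptavidin and immunoblotted for HDAC1/2. Occupancy versus vehicle gave OC50 by sigmoidal fit.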

Data set [7] concerns the target T1, Histone deacetylase 2. The experiment in a line: Binding affinity to HDAC2 in human CD34positive cell-derived erythroid progenitor cells up to 3 uM by tetrazine-PEG4-biotin-based SDS-PAGE/immunoblot analysis. A general note: In western blotting, separated proteins are transferred to a membrane and probed.
Data set [8] has as its target Histone deacetylase 3/Nuclear receptor corepressor 2 (HDAC3/NCoR2) (Homo sapiens, UniProt O15379). Briefly: Inhibition of C-terminal His-tagged full length recombinant human HDAC3/N-terminal GST-tagged NCOR2 (395 to 489 residues) expressed in baculovirus infected Sf9 insect cells using HDAC substrate 3 after 30 mins by fluorescence assay. Summed up:
as §1

Data set [9] concerns the target T3, Histone deacetylase 1. Briefly: Competitive binding affinity to HDAC1 in human CD34positive cell-derived erythroid progenitor cells in presence of largazole thiol by tetrazine-PEG4-biotin-based SDS-PAGE/immunoblot analysis. Summed up: as §2
Data set [10] concerns the target T1, Histone deacetylase 2. The experiment in a line: Binding affinity to HDAC2 in human CD34positive cell-derived erythroid progenitor cells measured up to 120 mins by tetrazine-PEG4-biotin-based SDS-PAGE/immunoblot analysis.
Data set [11] concerns the target Histone deacetylase 3 (Homo sapiens) (UniProt O15379). The experiment in a line: Binding affinity to HDAC3 in human CD34positive cell-derived erythroid progenitor cells by tetrazine-PEG4-biotin-based SDS-PAGE/immunoblot analysis.
For data set [12], the target named is T1, Histone deacetylase 2. Briefly: Inhibition of C-terminal FLAG or His-tagged full length recombinant human HDAC2 expressed in baculovirus infected Sf9 insect cells using HDAC substrate 3 after 30 mins by fluorescence assay. Summed up:
as §1

The target of data set [13] is T3, Histone deacetylase 1. The experiment in a line: Binding affinity to HDAC1 in human CD34positive cell-derived erythroid progenitor cells measured up to 120 mins by tetrazine-PEG4-biotin-based SDS-PAGE/immunoblot analysis.

Active and inactive are the calls of the source. No cut-off for these calls is given here.

The IC50 is the concentration needed to halve the response being measured. For orientation: Papp means a coefficient for how fast a substance crosses the barrier.

T3 sequence (Q13547 whole entry): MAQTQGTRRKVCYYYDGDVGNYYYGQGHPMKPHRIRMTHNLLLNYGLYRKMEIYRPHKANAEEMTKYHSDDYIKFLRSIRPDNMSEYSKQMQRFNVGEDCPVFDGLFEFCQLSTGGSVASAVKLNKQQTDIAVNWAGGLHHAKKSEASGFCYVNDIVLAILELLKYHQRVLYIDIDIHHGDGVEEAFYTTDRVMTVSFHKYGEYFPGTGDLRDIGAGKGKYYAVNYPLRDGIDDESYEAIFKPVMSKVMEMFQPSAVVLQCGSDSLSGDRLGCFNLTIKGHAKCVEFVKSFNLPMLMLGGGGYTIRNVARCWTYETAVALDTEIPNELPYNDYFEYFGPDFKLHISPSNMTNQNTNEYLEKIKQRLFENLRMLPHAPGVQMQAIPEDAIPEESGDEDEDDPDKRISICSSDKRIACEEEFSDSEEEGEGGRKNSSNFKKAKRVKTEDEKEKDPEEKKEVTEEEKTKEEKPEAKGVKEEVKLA
T1 sequence (Q92769 whole entry): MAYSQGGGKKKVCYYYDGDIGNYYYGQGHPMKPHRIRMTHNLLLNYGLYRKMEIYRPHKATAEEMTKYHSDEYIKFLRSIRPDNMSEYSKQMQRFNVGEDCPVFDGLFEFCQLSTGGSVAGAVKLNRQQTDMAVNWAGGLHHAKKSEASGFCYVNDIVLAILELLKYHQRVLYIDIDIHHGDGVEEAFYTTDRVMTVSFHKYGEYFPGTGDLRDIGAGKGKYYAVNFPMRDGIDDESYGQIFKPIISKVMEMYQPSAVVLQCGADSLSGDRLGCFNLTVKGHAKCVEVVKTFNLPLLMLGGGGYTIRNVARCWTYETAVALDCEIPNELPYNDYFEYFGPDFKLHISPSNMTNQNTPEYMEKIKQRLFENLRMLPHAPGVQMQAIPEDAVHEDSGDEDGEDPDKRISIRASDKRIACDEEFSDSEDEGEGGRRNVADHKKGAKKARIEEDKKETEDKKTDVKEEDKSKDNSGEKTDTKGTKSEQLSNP
Histone deacetylase 3 (Homo sapiens), sequence (O15379 whole entry): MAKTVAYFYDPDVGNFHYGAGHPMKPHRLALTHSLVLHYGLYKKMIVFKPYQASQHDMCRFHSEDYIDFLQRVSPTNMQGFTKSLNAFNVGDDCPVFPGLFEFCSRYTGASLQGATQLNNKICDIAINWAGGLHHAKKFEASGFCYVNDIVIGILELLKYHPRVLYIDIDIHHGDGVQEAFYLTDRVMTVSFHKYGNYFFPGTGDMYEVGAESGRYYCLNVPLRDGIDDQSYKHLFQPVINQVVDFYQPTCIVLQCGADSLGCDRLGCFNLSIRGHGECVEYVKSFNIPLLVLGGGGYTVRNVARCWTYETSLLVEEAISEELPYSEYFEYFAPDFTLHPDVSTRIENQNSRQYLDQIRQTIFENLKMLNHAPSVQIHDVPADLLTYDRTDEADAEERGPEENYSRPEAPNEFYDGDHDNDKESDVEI
Histone deacetylase 3/Nuclear receptor corepressor 2 (HDAC3/NCoR2), sequence (O15379 whole entry, the tested form may be a part): as the sequence (O15379 whole entry) above
Histone deacetylase 3/Nuclear receptor corepressor 2 (HDAC3/NCoR2), sequence (Q9Y618 whole entry, further chain, the tested form may be a part): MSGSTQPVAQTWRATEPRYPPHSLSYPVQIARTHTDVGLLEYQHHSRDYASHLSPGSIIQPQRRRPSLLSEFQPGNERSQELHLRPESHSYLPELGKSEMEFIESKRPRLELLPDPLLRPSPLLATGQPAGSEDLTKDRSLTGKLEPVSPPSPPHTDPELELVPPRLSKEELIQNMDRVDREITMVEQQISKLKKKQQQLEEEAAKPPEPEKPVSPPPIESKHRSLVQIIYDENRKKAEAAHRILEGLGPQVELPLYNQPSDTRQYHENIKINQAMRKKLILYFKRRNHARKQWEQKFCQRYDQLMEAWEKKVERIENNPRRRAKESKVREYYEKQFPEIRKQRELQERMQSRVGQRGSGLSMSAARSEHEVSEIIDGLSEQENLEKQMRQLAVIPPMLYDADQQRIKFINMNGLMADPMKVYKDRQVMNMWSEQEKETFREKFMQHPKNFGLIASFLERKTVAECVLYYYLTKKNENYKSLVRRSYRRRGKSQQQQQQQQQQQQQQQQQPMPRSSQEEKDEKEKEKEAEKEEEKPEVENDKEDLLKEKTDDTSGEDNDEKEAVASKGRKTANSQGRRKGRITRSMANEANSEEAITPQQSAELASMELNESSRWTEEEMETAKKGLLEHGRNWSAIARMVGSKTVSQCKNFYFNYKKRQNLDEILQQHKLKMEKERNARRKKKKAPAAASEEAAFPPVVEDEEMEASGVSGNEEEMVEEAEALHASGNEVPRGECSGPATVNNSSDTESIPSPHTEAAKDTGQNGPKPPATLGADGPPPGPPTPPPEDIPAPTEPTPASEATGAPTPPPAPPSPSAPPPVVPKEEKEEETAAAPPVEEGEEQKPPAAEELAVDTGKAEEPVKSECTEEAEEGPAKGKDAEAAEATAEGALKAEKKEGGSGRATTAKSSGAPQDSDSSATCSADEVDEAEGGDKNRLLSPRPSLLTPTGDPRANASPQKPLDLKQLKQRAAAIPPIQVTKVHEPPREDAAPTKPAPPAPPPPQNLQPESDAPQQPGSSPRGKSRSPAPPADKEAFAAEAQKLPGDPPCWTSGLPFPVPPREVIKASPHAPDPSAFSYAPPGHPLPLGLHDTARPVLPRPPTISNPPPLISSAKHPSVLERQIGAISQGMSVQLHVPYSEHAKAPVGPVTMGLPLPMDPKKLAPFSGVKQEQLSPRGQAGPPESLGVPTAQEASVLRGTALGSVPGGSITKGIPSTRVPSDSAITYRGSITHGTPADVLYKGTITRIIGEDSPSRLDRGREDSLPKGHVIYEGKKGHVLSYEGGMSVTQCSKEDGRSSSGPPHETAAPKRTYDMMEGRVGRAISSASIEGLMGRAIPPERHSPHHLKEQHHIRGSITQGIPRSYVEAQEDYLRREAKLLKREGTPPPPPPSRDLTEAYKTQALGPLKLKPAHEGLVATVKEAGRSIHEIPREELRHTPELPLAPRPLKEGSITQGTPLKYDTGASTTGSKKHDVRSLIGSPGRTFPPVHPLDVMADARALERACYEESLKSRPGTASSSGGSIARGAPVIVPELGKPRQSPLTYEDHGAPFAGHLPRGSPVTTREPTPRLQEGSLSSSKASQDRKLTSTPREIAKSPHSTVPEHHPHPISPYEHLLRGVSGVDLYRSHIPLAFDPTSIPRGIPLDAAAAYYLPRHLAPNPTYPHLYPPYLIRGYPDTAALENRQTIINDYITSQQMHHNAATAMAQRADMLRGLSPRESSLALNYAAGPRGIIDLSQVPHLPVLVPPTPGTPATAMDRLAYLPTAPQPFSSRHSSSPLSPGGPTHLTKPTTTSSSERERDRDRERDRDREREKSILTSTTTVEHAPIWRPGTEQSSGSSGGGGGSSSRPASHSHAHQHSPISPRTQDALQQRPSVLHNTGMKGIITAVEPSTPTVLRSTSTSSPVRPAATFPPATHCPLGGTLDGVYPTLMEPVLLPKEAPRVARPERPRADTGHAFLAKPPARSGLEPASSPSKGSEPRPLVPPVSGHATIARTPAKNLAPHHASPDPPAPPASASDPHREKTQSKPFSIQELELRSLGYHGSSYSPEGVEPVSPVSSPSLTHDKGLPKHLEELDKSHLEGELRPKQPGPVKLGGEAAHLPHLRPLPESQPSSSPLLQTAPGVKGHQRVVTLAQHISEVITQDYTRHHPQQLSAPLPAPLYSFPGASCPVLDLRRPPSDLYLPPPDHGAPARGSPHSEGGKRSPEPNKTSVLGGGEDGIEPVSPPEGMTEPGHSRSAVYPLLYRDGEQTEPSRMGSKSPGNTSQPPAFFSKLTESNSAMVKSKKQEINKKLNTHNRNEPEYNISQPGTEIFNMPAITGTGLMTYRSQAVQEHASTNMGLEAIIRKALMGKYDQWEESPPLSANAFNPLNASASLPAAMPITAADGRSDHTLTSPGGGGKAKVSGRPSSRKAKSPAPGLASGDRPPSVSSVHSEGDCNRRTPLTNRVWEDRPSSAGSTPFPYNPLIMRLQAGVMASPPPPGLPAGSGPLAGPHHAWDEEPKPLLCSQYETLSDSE

In turn, `O=C(/C=C/c1ccc(CN(CCO)CCc2c[nH]c3ccccc23)cc1)NO` had an Occ50 in data set [1] of 3 nM.
Regarding `C[C@@]12CSC(=N1)c1csc(n1)CNC(=O)C[C@@H](/C=C/CCS)OC(=O)[C@H](CCCCNC(=O)O[C@@H]1CC/C=C/CCC1)NC2=O`, the IC50 in [2] is 1110 nM; in data set [4] it was 1.9 nM; in data set [8], 1.1 nM; in [12], 6.6 nM. For the same molecule, the Papp in data set [3] is 3.23 ×10⁻⁶ cm/s. Besides, the result in data set [5], in data set [6], in [7], in data set [9], in [10] and in [13] was Active. Further, in data set [11], the result was inactive.
